# Measured values reported in ChEMBL document CHEMBL5058577, “EUbOPEN Chemogenomics Library 2 (Multiplex)” (2022).
# System: Fibroblast
# Assay: Multiplex assay against human fibroblast
# Format: toxicity, cell-based
# In short: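 Values for tubulin, mitochondrial-mass and membrane-permeability phenotypes are per cents of cells with healthy nuclei. These cells were identified by CellPathfinder machine-learning gating of live cells that had been stained at seeding with Hoechst33342, BioTracker Green Microtubule Cytoskeleton Dye, MitoTracker Red and Annexin V Alexa Fluor 680 and imaged on a CQ1 microscope at 37°C and 5% CO2 after compound addition. The gating first set Hoechst high-intensity objects apart from normal cells, then split normal cells into healthy, pyknosed or fragmented nuclei, and pyknosed cells into mitotic or apoptotic.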
# [1] = 12 h, 1 µM, compound concentration 1 uM, replicate 1
# [2] = 12 h, 1 µM, compound concentration 1 uM, replicate 2
# [3] = 12 h, 10 µM, compound concentration 10 uM, replicate 1
# [4] = 12 h, 10 µM, compound concentration 10 uM, replicate 2
# [5] = 24 h, 1 µM, compound concentration 1 uM, replicate 1
# [6] = 24 h, 1 µM, compound concentration 1 uM, replicate 2
# [7] = 24 h, 10 µM, compound concentration 10 uM, replicate 1
# [8] = 24 h, 10 µM, compound concentration 10 uM, replicate 2
# [9] = 48 h, 1 µM, compound concentration 1 uM, replicate 1
# [10] = 48 h, 1 µM, compound concentration 1 uM, replicate 2
# [11] = 48 h, 10 µM, compound concentration 10 uM, replicate 1
# [12] = 48 h, 10 µM, compound concentration 10 uM, replicate 2
smiles,measurement,setting,value
Cc1ccc(C(C)(O)c2nc3ccccc3s2)c(C)c1 (stereo not given),Population Apoptotic (%),[1],50%
same,Population Fragmented Nuclei (%),[1],8%
same,Population Healthy Nuclei (%),[1],78%
same,Population Hoechst High Intensity Objects (%),[1],0%
same,Population Membrane Permeable-Phenotype (%),[1],0%
same,Population Mitochondria Different-Phenotype (%),[1],5%
same,Population Mitotic Cells (%),[1],50%
same,Population Normal (%),[1],99%
same,Population Pyknosed Nuclei (%),[1],12%
same,Population Tubulin-Different-Phenotype (%),[1],29%
same,Total Cell Count,[1],125
same,Population Apoptotic (%),[2],44%
same,Population Fragmented Nuclei (%),[2],22%
same,Population Healthy Nuclei (%),[2],48%
same,Population Hoechst High Intensity Objects (%),[2],5%
same,Population Membrane Permeable-Phenotype (%),[2],3%
same,Population Mitochondria Different-Phenotype (%),[2],6%
same,Population Mitotic Cells (%),[2],56%
same,Population Normal (%),[2],95%
same,Population Pyknosed Nuclei (%),[2],29%
same,Population Tubulin-Different-Phenotype (%),[2],36%
same,Total Cell Count,[2],180
same,Population Apoptotic (%),[3],44%
same,Population Fragmented Nuclei (%),[3],11%
same,Population Healthy Nuclei (%),[3],72%
same,Population Hoechst High Intensity Objects (%),[3],1%
same,Population Membrane Permeable-Phenotype (%),[3],0%
same,Population Mitochondria Different-Phenotype (%),[3],5%
same,Population Mitotic Cells (%),[3],56%
same,Population Normal (%),[3],98%
same,Population Pyknosed Nuclei (%),[3],16%
same,Population Tubulin-Different-Phenotype (%),[3],24%
same,Total Cell Count,[3],153
same,Population Apoptotic (%),[4],22%
same,Population Fragmented Nuclei (%),[4],31%
same,Population Healthy Nuclei (%),[4],43%
same,Population Hoechst High Intensity Objects (%),[4],7%
same,Population Membrane Permeable-Phenotype (%),[4],15%
same,Population Mitochondria Different-Phenotype (%),[4],6%
same,Population Mitotic Cells (%),[4],77%
same,Population Normal (%),[4],92%
same,Population Pyknosed Nuclei (%),[4],25%
same,Population Tubulin-Different-Phenotype (%),[4],60%
same,Total Cell Count,[4],149
same,Population Apoptotic (%),[5],31%
same,Population Fragmented Nuclei (%),[5],13%
same,Population Healthy Nuclei (%),[5],73%
same,Population Hoechst High Intensity Objects (%),[5],0%
same,Population Membrane Permeable-Phenotype (%),[5],2%
same,Population Mitochondria Different-Phenotype (%),[5],7%
same,Population Mitotic Cells (%),[5],68%
same,Population Normal (%),[5],99%
same,Population Pyknosed Nuclei (%),[5],13%
same,Population Tubulin-Different-Phenotype (%),[5],22%
same,Total Cell Count,[5],139
same,Population Apoptotic (%),[6],47%
same,Population Fragmented Nuclei (%),[6],25%
same,Population Healthy Nuclei (%),[6],54%
same,Population Hoechst High Intensity Objects (%),[6],5%
same,Population Membrane Permeable-Phenotype (%),[6],11%
same,Population Mitochondria Different-Phenotype (%),[6],5%
same,Population Mitotic Cells (%),[6],52%
same,Population Normal (%),[6],94%
same,Population Pyknosed Nuclei (%),[6],20%
same,Population Tubulin-Different-Phenotype (%),[6],43%
same,Total Cell Count,[6],173
same,Population Apoptotic (%),[7],55%
same,Population Fragmented Nuclei (%),[7],13%
same,Population Healthy Nuclei (%),[7],74%
same,Population Hoechst High Intensity Objects (%),[7],4%
same,Population Membrane Permeable-Phenotype (%),[7],3%
same,Population Mitochondria Different-Phenotype (%),[7],6%
same,Population Mitotic Cells (%),[7],44%
same,Population Normal (%),[7],95%
same,Population Pyknosed Nuclei (%),[7],12%
same,Population Tubulin-Different-Phenotype (%),[7],24%
same,Total Cell Count,[7],152
same,Population Apoptotic (%),[8],38%
same,Population Fragmented Nuclei (%),[8],27%
same,Population Healthy Nuclei (%),[8],46%
same,Population Hoechst High Intensity Objects (%),[8],6%
same,Population Membrane Permeable-Phenotype (%),[8],12%
same,Population Mitochondria Different-Phenotype (%),[8],9%
same,Population Mitotic Cells (%),[8],61%
same,Population Normal (%),[8],93%
same,Population Pyknosed Nuclei (%),[8],25%
same,Population Tubulin-Different-Phenotype (%),[8],61%
same,Total Cell Count,[8],143
same,Population Apoptotic (%),[9],33%
same,Population Fragmented Nuclei (%),[9],16%
same,Population Healthy Nuclei (%),[9],73%
same,Population Hoechst High Intensity Objects (%),[9],4%
same,Population Membrane Permeable-Phenotype (%),[9],0%
same,Population Mitochondria Different-Phenotype (%),[9],3%
same,Population Mitotic Cells (%),[9],66%
same,Population Normal (%),[9],95%
same,Population Pyknosed Nuclei (%),[9],9%
same,Population Tubulin-Different-Phenotype (%),[9],16%
same,Total Cell Count,[9],129
same,Population Apoptotic (%),[10],50%
same,Population Fragmented Nuclei (%),[10],28%
same,Population Healthy Nuclei (%),[10],57%
same,Population Hoechst High Intensity Objects (%),[10],3%
same,Population Membrane Permeable-Phenotype (%),[10],5%
same,Population Mitochondria Different-Phenotype (%),[10],6%
same,Population Mitotic Cells (%),[10],50%
same,Population Normal (%),[10],96%
same,Population Pyknosed Nuclei (%),[10],14%
same,Population Tubulin-Different-Phenotype (%),[10],39%
same,Total Cell Count,[10],174
same,Population Apoptotic (%),[11],53%
same,Population Fragmented Nuclei (%),[11],22%
same,Population Healthy Nuclei (%),[11],68%
same,Population Hoechst High Intensity Objects (%),[11],7%
same,Population Membrane Permeable-Phenotype (%),[11],2%
same,Population Mitochondria Different-Phenotype (%),[11],6%
same,Population Mitotic Cells (%),[11],46%
same,Population Normal (%),[11],92%
same,Population Pyknosed Nuclei (%),[11],9%
same,Population Tubulin-Different-Phenotype (%),[11],27%
same,Total Cell Count,[11],156
same,Population Apoptotic (%),[12],43%
same,Population Fragmented Nuclei (%),[12],34%
same,Population Healthy Nuclei (%),[12],53%
same,Population Membrane Permeable-Phenotype (%),[12],7%
same,Population Mitochondria Different-Phenotype (%),[12],7%
same,Population Mitotic Cells (%),[12],56%
same,Population Pyknosed Nuclei (%),[12],12%
same,Population Tubulin-Different-Phenotype (%),[12],64%
same,Total Cell Count,[12],143
